Experimental findings from ChEMBL document CHEMBL1759851, “Facile synthesis and stereochemical investigation of Mannich base derivatives: evaluation of antioxidant property and antituberculostic potency” (2011) are described below.

What all share (type): functional
For assay [1], the system named is Mycobacterium tuberculosis. In words: Antituberculosis activity against Mycobacterium tuberculosis H37Rv. Summed up: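 Zone-of-inhibition assay against M. tuberculosis H37Rv. Zone diameters were scored on an activity index: 0–5 mm, 6–10 mm (+), 11–15 mm (++), 16–20 mm (+++), and a top band (++++) for larger zones.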
Assay [2] relates to Radical scavenging activity. In words: Antioxidant activity assessed as DPPH radical scavenging activity at 100 ug/mL after 30 mins. The essentials:
(§1)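 Oxime ethers tested by DPPH radical scavenging (Blois method, slightly modified). Sample and DPPH solution mixed gently and left at room temperature for 30 min. Optical density read at 530 nm on a microplate reader. Scavenging reported as % inhibition at each test concentration.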
For orientation: DPPH is a stable violet radical that fades when it is reduced.

In assay [3] the test system is Radical scavenging activity. In words: Antioxidant activity assessed as DPPH radical scavenging activity at 400 ug/mL after 30 mins. Summed up: as §1
Assay [4] concerns Radical scavenging activity. In words: Antioxidant activity assessed as DPPH radical scavenging activity at 200 ug/mL after 30 mins. The essentials:
as §1

For assay [5], the system named is Radical scavenging activity. In words: Antioxidant activity assessed as DPPH radical scavenging activity at 800 ug/mL after 30 mins. Summed up:
as §1

Assay [6] concerns Radical scavenging activity. Kind of assay: Antioxidant activity assessed as DPPH radical scavenging activity at 10 ug/mL after 30 mins. Summed up: as §1

By inhibition is commonly meant the change of the read-out against control, counted positive when it falls. On to `CO/N=C1\[C@H]2CCC[C@@H]1[C@H](c1ccc(OC)cc1)N(C)[C@@H]2c1ccc(OC)cc1`, for which the “inhibition zone (IZ)” value in assay [1] is listed as 6 mm. The inhibition was determined as 20.9% in assay [2], 58.8% in assay [3] and 41.9% in assay [4].

Consider `NNC(=O)c1ccncc1` [ISONIAZID], for which, in assay [1], the “inhibition zone (IZ)” value was “<=21 mm”.

Regarding `CCCCOc1ccc([C@H]2N[C@@H](c3ccc(OCCCC)cc3)[C@H]3CCC[C@@H]2/C3=N\OC)cc1`, the “inhibition zone (IZ)” value in assay [1] came out at 6 mm. Further, the figures for the inhibition in assay [2] and in assay [4] were 27.8% and 43.9%, respectively.

As for `CO/N=C1\[C@H]2CCC[C@@H]1[C@H](c1cccc(Br)c1)N[C@@H]2c1cccc(Br)c1`, in assay [2], the inhibition stood at 4.35%.

Regarding `CO/N=C1\[C@H]2CCC[C@@H]1[C@H](c1ccc(C(C)C)cc1)N[C@@H]2c1ccc(C(C)C)cc1`, the “inhibition zone (IZ)” value in assay [1] stood at 6 mm. Also, in assay [2], the inhibition is 15.3%.

In the case of `CCOc1ccccc1[C@H]1N[C@@H](c2ccccc2OCC)[C@H]2CCC[C@@H]1/C2=N\OC`, the “inhibition zone (IZ)” value in assay [1] is 6 mm. The inhibition in assay [2] was 10.2%.

As to `CO/N=C1\[C@H]2CCC[C@@H]1[C@H](c1cccc(OC)c1)N[C@@H]2c1cccc(OC)c1`, the inhibition in assay [2] was 13.5%.

In the case of `CCCOc1ccc([C@H]2N[C@@H](c3ccc(OCCC)cc3)[C@H]3CCC[C@@H]2/C3=N\OC)cc1`, the “inhibition zone (IZ)” value in assay [1] is 6 mm. Besides, the inhibition is 23.9% in assay [2] and 38.5% in assay [4].

With `CO/N=C1\[C@H]2CCC[C@@H]1[C@H](c1ccc(Cl)cc1)N(C)[C@@H]2c1ccc(Cl)cc1`, in assay [1], the “inhibition zone (IZ)” value is listed as 11 mm. Besides, the inhibition in assay [2] was 11.9%.

Consider `C=CCOc1ccc([C@H]2N[C@@H](c3ccc(OCC=C)cc3)[C@H]3CCC[C@@H]2/C3=N\OC)cc1`, for which the “inhibition zone (IZ)” value in assay [1] is “<=21 mm”. Further, the inhibition came to 21.7% in assay [2], 31.8% in assay [3] and 25.8% in assay [4].

`CO/N=C1\[C@H]2CCC[C@@H]1[C@H](c1ccc(F)cc1)N[C@@H]2c1ccc(F)cc1`: the “inhibition zone (IZ)” value in assay [1] is listed as 16 mm. The inhibition in assay [2] came to 3.6%.

As to `CO/N=C1\[C@H]2CCC[C@@H]1[C@H](c1ccc(C)cc1)N[C@@H]2c1ccc(C)cc1`, in assay [1], the “inhibition zone (IZ)” value is listed as 0 mm. For the same molecule, in assay [2], the inhibition amounted to 14.5%.

Turning to `CO/N=C1\[C@H]2CCC[C@@H]1[C@H](c1cccc(OC)c1)N(C)[C@@H]2c1cccc(OC)c1`, the inhibition was found to be 10.7% in assay [2], 26.8% in assay [3] and 13.8% in assay [4].

For the molecule `CO/N=C1\[C@H]2CCC[C@@H]1[C@H](c1ccc(C)cc1)N(C)[C@@H]2c1ccc(C)cc1`, the “inhibition zone (IZ)” value in assay [1] is listed as 6 mm. The figures for the inhibition in assay [2] and in assay [4] were 19.8% and 22%, respectively.

Consider `CO/N=C1\[C@H]2CCC[C@@H]1[C@H](c1ccc(OC(C)=O)c(OC)c1)N[C@@H]2c1ccc(OC(C)=O)c(OC)c1`, for which the inhibition was 88.8% in assay [5], 32.4% in assay [2], 78.3% in assay [3] and 52.9% in assay [4].

For `CO/N=C1\[C@H]2CCC[C@@H]1[C@H](c1ccccc1Cl)N[C@@H]2c1ccccc1Cl`, the “inhibition zone (IZ)” value in assay [1] is 6 mm. In addition, the inhibition in assay [2] turned out to be 6.47%.

Take `CCc1ccc([C@H]2N[C@@H](c3ccc(CC)cc3)[C@H]3CCC[C@@H]2/C3=N\OC)cc1`: the “inhibition zone (IZ)” value in assay [1] is listed as 0 mm. In addition, the inhibition in assay [2] was 11.9%.

For the molecule `CO/N=C1\[C@H]2CCC[C@@H]1[C@H](c1cccc(F)c1)N[C@@H]2c1cccc(F)c1`, the “inhibition zone (IZ)” value in assay [1] amounted to 6 mm. In addition, the inhibition in assay [2] was 0.97%.

Take `CO/N=C1\[C@H]2CCC[C@@H]1[C@H](c1ccccc1F)N[C@@H]2c1ccccc1F`: the “inhibition zone (IZ)” value in assay [1] is 11 mm. The inhibition in assay [2] turned out to be 2.33%.

Regarding `CO/N=C1\[C@H]2CCC[C@@H]1[C@H](c1ccccc1Cl)N(C)[C@@H]2c1ccccc1Cl`, the “inhibition zone (IZ)” value in assay [1] amounted to 11 mm. Further, in assay [2], the inhibition turned out to be 11.4%.

As for `CO/N=C1\[C@H]2CCC[C@@H]1[C@H](c1ccccc1C)N(C)[C@@H]2c1ccccc1C`, in assay [1], the “inhibition zone (IZ)” value worked out at 6 mm. Moreover, the inhibition in assay [2] is 15.3%.

Regarding `CO/N=C1\[C@H]2CCC[C@@H]1[C@H](c1ccccc1)N[C@@H]2c1ccccc1`, the “inhibition zone (IZ)” value in assay [1] was 0 mm. The inhibition in assay [2] came to 10.5%; in assay [3] it was 24.4%; in assay [4] it was 18.7%.

As for `CO/N=C1\[C@H]2CCC[C@@H]1[C@H](c1ccc(Br)cc1)N[C@@H]2c1ccc(Br)cc1`, the “inhibition zone (IZ)” value in assay [1] came to 0 mm. For the same molecule, the inhibition in assay [2] amounted to 5.72%.

For `CO/N=C1\[C@H]2CCC[C@@H]1[C@H](c1ccccc1C)N[C@@H]2c1ccccc1C`, the “inhibition zone (IZ)” value in assay [1] is 0 mm. In addition, in assay [2], the inhibition was 9.5%.

As to `CO/N=C1\[C@H]2CCC[C@@H]1[C@H](c1ccc(Cl)cc1)N[C@@H]2c1ccc(Cl)cc1`, the “inhibition zone (IZ)” value in assay [1] is listed as 11 mm. Moreover, the inhibition in assay [2] was 6.58%.

Turning to `CCOc1ccc([C@H]2N[C@@H](c3ccc(OCC)cc3)[C@H]3CCC[C@@H]2/C3=N\OC)cc1`, the “inhibition zone (IZ)” value in assay [1] amounted to 6 mm. Further, the figures for the inhibition in assay [2] and in assay [4] were 23.2% and 30.8%, respectively.

Turning to `CO/N=C1\[C@H]2CCC[C@@H]1[C@H](c1ccccc1Br)N[C@@H]2c1ccccc1Br`, in assay [2], the inhibition was 5.28%.

For the molecule `CO/N=C1\[C@H]2CCC[C@@H]1[C@H](c1ccccc1OC)N(C)[C@@H]2c1ccccc1OC`, the inhibition in assay [2] stood at 15.4%; in assay [3], 40.2%; in assay [4], 24.9%.

`CO/N=C1\[C@H]2CCC[C@@H]1[C@H](c1ccccc1OC)N[C@@H]2c1ccccc1OC`: in assay [1], the “inhibition zone (IZ)” value is recorded as 6 mm. Moreover, the inhibition in assay [2] was 16%; in assay [4], 20.7%.

Take `CO/N=C1\[C@H]2CCC[C@@H]1[C@H](c1ccccc1)N(C)[C@@H]2c1ccccc1`: the inhibition in assay [2] turned out to be 10.7%; in assay [4] it was 13.8%.

`CO/N=C1\[C@H]2CCC[C@@H]1[C@H](c1ccc(SC)cc1)N[C@@H]2c1ccc(SC)cc1`: the “inhibition zone (IZ)” value in assay [1] was 11 mm. Further, the inhibition in assay [2] stood at 17.6%; in assay [4], 22.5%.

Turning to `CO/N=C1\[C@H]2CCC[C@@H]1[C@H](c1ccc(F)cc1)N(C)[C@@H]2c1ccc(F)cc1`, the “inhibition zone (IZ)” value in assay [1] was “<=21 mm”. Moreover, in assay [2], the inhibition came out at 2.4%.

`CO/N=C1\[C@H]2CCC[C@@H]1[C@H](c1cccc(Cl)c1)N[C@@H]2c1cccc(Cl)c1`: in assay [1], the “inhibition zone (IZ)” value stood at 0 mm. The inhibition in assay [2] was determined as 4.77%.

Turning to `CO/N=C1\[C@H]2CCC[C@@H]1[C@H](c1ccc(OC)cc1)N[C@@H]2c1ccc(OC)cc1`, in assay [1], the “inhibition zone (IZ)” value is reported as 6 mm. Further, in assay [2], the inhibition came out at 13.9%.

Take `CO/N=C1\[C@H]2CCC[C@@H]1[C@H](c1ccc(Br)cc1)N(C)[C@@H]2c1ccc(Br)cc1`: the “inhibition zone (IZ)” value in assay [1] is 0 mm. For the same molecule, the inhibition in assay [2] amounted to 12.1%.

As for `O=C1O[C@H]([C@@H](O)CO)C(O)=C1O`, the inhibition in assay [6] came to 98.5%.

For the molecule `CO/N=C1\[C@H]2CCC[C@@H]1[C@H](c1ccc(OCc3ccccc3)cc1)N[C@@H]2c1ccc(OCc2ccccc2)cc1`, the “inhibition zone (IZ)” value in assay [1] is on record as “<=21 mm”. The inhibition in assay [2] came to 27.9%; in assay [4], 47.8%.
